Active and inactive are the calls of the source. The rule behind the calls is not given here.

Data set [1] is described as follows: Cmax in Sprague-Dawley rat at 5 mg/kg,po measured up to 24 hrs by LC-MS/MS analysis. The class given is ADME, organism-based. Also on record: time < 24 hrs, dose 5 mg/kg, route po. The note with it: in vivo.
The nature of data set [2]: Metabolic stability in dog liver microsomes assessed as intrinsic clearance at 0.1 µM measured up to 60 mins in presence of NADPH regeneration system by LC-MS/MS analysis. As to conditions: 1 h.
Data set [3] can be described thus: Metabolic stability in human liver microsomes assessed as intrinsic clearance at 0.1 µM measured up to 60 mins in presence of NADPH regeneration system by LC-MS/MS analysis. As to conditions: 1 h. For orientation: Liver microsomes are a subcellular fraction often used to study metabolism.
Another data set addresses Cytochrome P450 2D6 (Homo sapiens, UniProt P10635). Put plainly: Inhibition of CYP2D6 in human liver microsomes using dextromethorphan as substrate preincubated for 10 mins followed by NADPH addition and measured after 15 mins by LC-MS/MS analysis.
Data set [4] can be described thus: Tmax in Sprague-Dawley rat at 5 mg/kg,po measured up to 24 hrs by LC-MS/MS analysis. The data set is classed as ADME, organism-based. The note with it: in vivo.
The species named for the next data set is Homo sapiens. In words: Antiplatelet activity in human platelet-rich plasma assessed as inhibition of ADP-induced platelet aggregation by aggregometry. The class given is functional. Summed up:
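Human PRP from healthy donors free of aspirin/NSAIDs for at least two weeks, drawn into ACD; PRP spun at 300 g for 10 min, PPP at 2000 g. Compound in 0.5% DMSO preincubated 2 min at 37 °C with stirring (900 rpm). Aggregation induced by 10 μM ADP (final) and followed optically for 5 min.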

A short description of data set [5]: Half life in Sprague-Dawley rat at 5 mg/kg,po measured up to 24 hrs by LC-MS/MS analysis. The note with it: in vivo. The data set is classed as ADME, organism-based.
In data set [6] the target is T1, Cytochrome P450 3A4 (Homo sapiens, UniProt P08684). In words: Inhibition of CYP3A4 in human liver microsomes using testosterone as substrate preincubated for 10 mins followed by NADPH addition and measured after 15 mins by LC-MS/MS analysis.
T1 sequence (P08684 whole entry): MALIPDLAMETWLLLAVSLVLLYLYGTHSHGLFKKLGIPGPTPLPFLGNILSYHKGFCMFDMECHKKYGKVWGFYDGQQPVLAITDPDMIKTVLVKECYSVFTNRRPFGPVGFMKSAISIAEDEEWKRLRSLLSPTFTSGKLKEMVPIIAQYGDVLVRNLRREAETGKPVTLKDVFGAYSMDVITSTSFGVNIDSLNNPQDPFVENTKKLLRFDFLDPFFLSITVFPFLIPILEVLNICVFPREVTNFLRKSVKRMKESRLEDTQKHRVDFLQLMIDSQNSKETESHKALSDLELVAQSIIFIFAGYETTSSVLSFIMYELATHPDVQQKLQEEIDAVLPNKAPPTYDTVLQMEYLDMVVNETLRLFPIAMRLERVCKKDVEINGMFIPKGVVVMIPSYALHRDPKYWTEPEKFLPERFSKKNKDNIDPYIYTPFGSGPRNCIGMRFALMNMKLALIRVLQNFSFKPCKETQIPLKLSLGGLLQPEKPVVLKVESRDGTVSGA
Data set [7] has as its system Rattus norvegicus. In words: Antithrombotic activity in anesthetized Wistar rat model of FeCL3-induced carotid artery thrombosis assessed as reduction in thrombus weight at 10 mg/kg, po administered as single dose measured at 1.5 hrs post dose. The data set is classed as functional, organism-based. Summed up: (§1)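 Compounds in 0.5% CMC-Na given to Wistar rats as a single oral gavage dose (10 mL/kg). Rats anesthetized with 2% pentobarbital i.p. at 50 mg/kg and kept on a heating pad. At 1.5 h post-dose, filter paper soaked in 20% FeCl3 applied to the isolated left carotid artery for 10 min; thrombus weight recorded. Mean ± SEM, n = 10.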

Data set [8] can be described thus: Metabolic stability in human liver microsomes assessed as half life at […] measured up to 60 mins in presence of NADPH regeneration system by LC-MS/MS analysis. The data set is classed as ADME, Microsome.
The nature of data set [9]: Metabolic stability in rat liver microsomes assessed as intrinsic clearance at 0.1 µM measured up to 60 mins in presence of NADPH regeneration system by LC-MS/MS analysis. The note with it: 1 h.
The target of another data set is Cytochrome P450 2C9 (Homo sapiens, UniProt P11712). Put plainly: Inhibition of CYP2C9 in human liver microsomes using tolbutamide as substrate preincubated for 10 mins followed by NADPH addition and measured after 15 mins by LC-MS/MS analysis.
Sequence of Cytochrome P450 2C9 (P11712 whole entry): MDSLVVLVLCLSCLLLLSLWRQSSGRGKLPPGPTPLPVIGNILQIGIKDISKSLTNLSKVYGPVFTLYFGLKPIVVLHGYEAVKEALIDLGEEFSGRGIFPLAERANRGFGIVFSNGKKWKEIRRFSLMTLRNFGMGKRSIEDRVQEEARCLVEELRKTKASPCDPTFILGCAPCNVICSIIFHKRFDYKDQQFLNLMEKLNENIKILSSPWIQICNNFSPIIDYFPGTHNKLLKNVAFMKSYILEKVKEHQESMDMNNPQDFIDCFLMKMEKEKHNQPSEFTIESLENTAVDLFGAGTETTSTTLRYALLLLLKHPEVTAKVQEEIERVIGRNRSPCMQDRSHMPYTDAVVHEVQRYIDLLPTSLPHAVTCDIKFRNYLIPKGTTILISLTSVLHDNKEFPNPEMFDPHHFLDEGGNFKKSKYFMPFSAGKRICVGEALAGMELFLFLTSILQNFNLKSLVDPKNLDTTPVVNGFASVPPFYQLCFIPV
The nature of data set [10]: AUC (0 to infinity) in Sprague-Dawley rat at 5 mg/kg,po measured up to 24 hrs by LC-MS/MS analysis. The class given is ADME, organism-based. On the set-up: time < 24 hrs, dose 5 mg/kg, route po. As to conditions: in vivo.
Data set [11] can be described thus: Metabolic stability in dog liver microsomes assessed as half life at […] measured up to 60 mins in presence of NADPH regeneration system by LC-MS/MS analysis. The class given is ADME, Canis lupus familiaris, Microsome.
Data set [12] in a line: MRT in Sprague-Dawley rat at 5 mg/kg,po measured up to 24 hrs by LC-MS/MS analysis. As to conditions: in vivo. The data set is classed as ADME, organism-based.
In the next data set the target is Cytochrome P450 2C19 (Homo sapiens, UniProt P33261). In words: Inhibition of CYP2C19 in human liver microsomes using S-mephenytoin as substrate preincubated for 10 mins followed by NADPH addition and measured after 15 mins by LC-MS/MS analysis.
Sequence of Cytochrome P450 2C19 (P33261 whole entry): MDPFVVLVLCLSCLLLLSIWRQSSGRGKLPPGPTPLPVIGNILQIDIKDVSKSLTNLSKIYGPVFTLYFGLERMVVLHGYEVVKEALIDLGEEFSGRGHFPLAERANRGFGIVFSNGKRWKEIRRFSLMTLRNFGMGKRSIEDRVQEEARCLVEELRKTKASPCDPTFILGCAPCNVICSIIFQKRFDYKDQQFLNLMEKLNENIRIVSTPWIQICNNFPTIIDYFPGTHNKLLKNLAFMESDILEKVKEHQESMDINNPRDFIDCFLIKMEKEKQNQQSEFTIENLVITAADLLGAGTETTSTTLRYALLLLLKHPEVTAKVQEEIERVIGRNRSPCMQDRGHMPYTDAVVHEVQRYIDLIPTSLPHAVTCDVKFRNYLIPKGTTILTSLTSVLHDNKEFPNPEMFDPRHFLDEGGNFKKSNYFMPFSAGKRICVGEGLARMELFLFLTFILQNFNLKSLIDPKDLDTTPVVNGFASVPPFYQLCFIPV
The next data set has as its target T2, Cytochrome P450 1A2 (Homo sapiens, UniProt P05177).
T2 sequence (P05177 whole entry): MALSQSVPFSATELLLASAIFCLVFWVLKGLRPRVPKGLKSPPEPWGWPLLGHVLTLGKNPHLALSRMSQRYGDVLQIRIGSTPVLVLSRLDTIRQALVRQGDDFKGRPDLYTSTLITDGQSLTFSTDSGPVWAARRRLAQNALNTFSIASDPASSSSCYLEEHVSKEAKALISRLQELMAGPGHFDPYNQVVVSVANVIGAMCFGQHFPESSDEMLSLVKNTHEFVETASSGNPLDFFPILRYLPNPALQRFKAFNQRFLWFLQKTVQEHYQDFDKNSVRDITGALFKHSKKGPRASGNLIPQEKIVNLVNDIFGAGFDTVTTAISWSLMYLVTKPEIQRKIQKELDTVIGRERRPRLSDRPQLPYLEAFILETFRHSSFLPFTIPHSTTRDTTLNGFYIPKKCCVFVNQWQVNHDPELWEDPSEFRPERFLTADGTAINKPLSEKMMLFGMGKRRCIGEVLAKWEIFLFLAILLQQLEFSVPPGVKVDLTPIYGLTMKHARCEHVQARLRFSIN
Put plainly: Inhibition of CYP1A2 in human liver microsomes using phenacetin as substrate preincubated for 10 mins followed by NADPH addition and measured after 15 mins by LC-MS/MS analysis.

A short description of data set [13]: Metabolic stability in rat liver microsomes assessed as half life at […] measured up to 60 mins in presence of NADPH regeneration system by LC-MS/MS analysis. The data set is classed as ADME, Microsome.
Data set [14] concerns the target T1, Cytochrome P450 3A4. In words: Inhibition of CYP3A4 in human liver microsomes using Midazolam as substrate preincubated for 10 mins followed by NADPH addition and measured after 15 mins by LC-MS/MS analysis.
Data set [15] has as its system Rattus norvegicus. Put plainly: Antithrombotic activity in anesthetized Wistar rat model of tail-bleeding assessed as increase in bleeding time at 40 mg/kg, po administered as single dose measured at 1.5 hrs post dose. The data set is classed as functional. Summed up: (§2)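 Male rats (250–300 g, n = 10 per dose) acclimatized at least 7 days, then dosed by oral gavage. At 1.5 h, anesthetized with 2% pentobarbital i.p. at 50 mg/kg. Tail transected 4 mm from the tip and immersed in saline at 37 °C; bleeding ended when no blood appeared for 30 s. Bleeding time and blood loss weight recorded as mean ± SEM.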

In data set [16] the test system is Rattus norvegicus. In words: Antithrombotic activity in anesthetized Wistar rat model of tail-bleeding assessed as increase in bleeding weight at 40 mg/kg, po administered as single dose measured at 1.5 hrs post dose. The data set is classed as functional. Summed up: as §2
The test system of data set [17] is Rattus norvegicus. In words: Antithrombotic activity in anesthetized Wistar rat model of tail-bleeding assessed as increase in bleeding time po administered as single dose measured at 1.5 hrs post dose. The data set is classed as functional. Summed up:
as §2

Data set [18] deals with Rattus norvegicus. Put plainly: Antithrombotic activity in anesthetized Wistar rat model of tail-bleeding assessed as increase in bleeding weight at […], po administered as single dose measured at 1.5 hrs post dose. The class given is functional.
For data set [19], the system named is Rattus norvegicus. Put plainly: Antithrombotic activity in anesthetized Wistar rat model of FeCL3-induced carotid artery thrombosis assessed as reduction in thrombus weight po administered as single dose measured at 1.5 hrs post dose. The class given is functional. Summed up: as §1
Data set [20] has as its system Rattus norvegicus. Put plainly: Antithrombotic activity in anesthetized Wistar rat model of FeCL3-induced carotid artery thrombosis assessed as reduction in thrombus weight by measuring inhibition of thrombosis formation at 40 mg/kg, po administered as single dose measured at 1.5 hrs post dose. The data set is classed as functional. Also on record: scale not given: the % may be the effect or the level left. Summed up: as §1

Data set [21] relates to Rattus norvegicus. In words: Antithrombotic activity in anesthetized Wistar rat model of tail-bleeding assessed as increase in bleeding weight at 10 mg/kg, po administered as single dose measured at 1.5 hrs post dose. The class given is functional. Summed up:
as §2

Data set [22] has as its system Rattus norvegicus. Put plainly: Antithrombotic activity in anesthetized Wistar rat model of tail-bleeding assessed as increase in bleeding weight at 20 mg/kg, po administered as single dose measured at 1.5 hrs post dose. The class given is functional. Summed up: as §2
In data set [23] the test system is Rattus norvegicus. In words: Antithrombotic activity in anesthetized Wistar rat model of tail-bleeding assessed as increase in bleeding weight at 5 mg/kg, po administered as single dose measured at 1.5 hrs post dose. The data set is classed as functional. Summed up:
as §2

The nature of data set [24]: Oral bioavailability in Sprague-Dawley rat at 5 mg/kg,po measured up to 24 hrs by LC-MS/MS analysis. The class given is ADME, organism-based. The note with it: in vivo.

Sequence of Cytochrome P450 2D6 (P10635 whole entry): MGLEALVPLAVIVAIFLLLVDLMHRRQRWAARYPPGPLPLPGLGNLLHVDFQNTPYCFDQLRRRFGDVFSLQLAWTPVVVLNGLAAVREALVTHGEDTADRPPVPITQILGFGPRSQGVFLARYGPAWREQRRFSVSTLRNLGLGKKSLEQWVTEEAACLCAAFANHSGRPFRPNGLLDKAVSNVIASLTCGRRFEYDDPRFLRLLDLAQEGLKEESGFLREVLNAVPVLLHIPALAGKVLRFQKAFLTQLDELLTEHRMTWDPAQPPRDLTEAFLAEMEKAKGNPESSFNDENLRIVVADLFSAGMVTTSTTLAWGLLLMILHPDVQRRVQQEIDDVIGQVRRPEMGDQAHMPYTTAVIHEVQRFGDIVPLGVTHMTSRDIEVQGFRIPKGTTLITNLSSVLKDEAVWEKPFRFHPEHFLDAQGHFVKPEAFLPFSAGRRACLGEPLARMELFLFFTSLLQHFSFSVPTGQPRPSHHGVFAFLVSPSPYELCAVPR

The compound `CC1(C(=O)NS(=O)(=O)c2ccc(Cl)s2)CCN(c2nc3c(cc2C#N)C(=O)OC3)CC1` displayed a Cmax in data set [1] of 479 ng/mL. In addition, the intrinsic clearance in [2] was found to be 10.5 mL/min/g; in data set [3] it was 10.3 mL/min/g; in data set [9] it was 27.6 mL/min/g. The IC50 against Cytochrome P450 2D6 is more than 50 µM; in the data set filed under Homo sapiens, 1.64 µM; at Cytochrome P450 3A4 [6], more than 50 µM; against Cytochrome P450 2C9, more than 50 µM; at Cytochrome P450 2C19, 7.75 µM; on Cytochrome P450 1A2, more than 50 µM. Moreover, the 50% inhibitory concentration (IC50) on Cytochrome P450 3A4 [14] was more than 50 µM. In data set [4], the Tmax worked out at 0.25 h. Moreover, the half-life was 1.26 h in [5], 3.4 h in data set [8], 3.34 h in [11] and 1.27 h in data set [13]. Further, the outcome in the data set on Rattus norvegicus [7] was Active. Moreover, the AUC(0-inf) in data set [10] is 1060 ng·h/mL. In data set [12], this compound yielded an MRT of 1.98 h.

In data set [1], `Cc1ccc(CS(=O)(=O)NC(=O)C2(C)CCN(c3nc4c(cc3C#N)C(=O)OC4)CC2)cc1` gave a Cmax of 1660 ng/mL. Also, the intrinsic clearance in data set [2] was found to be 116.3 mL/min/g; in [3] it was 10.1 mL/min/g; in data set [9], 10.6 mL/min/g. Also, the Time in the data set with Rattus norvegicus [15] amounted to 33.09 min. The Tmax in [4] was determined as 0.25 h. Besides, in the data set listed under Homo sapiens, the IC50 stood at 2.94 µM. For the same compound, the half-life was 2.91 h in [5], 3.47 h in data set [8], 1.62 h in data set [11] and 1.48 h in data set [13]. In the data set on Rattus norvegicus [7], the outcome was Active. The Activity is on record as 0.66 g in the data set on Rattus norvegicus [16]; 0.24 g in the data set on Rattus norvegicus [18]; 56% with Rattus norvegicus [20]; 0.39 g in the data set on Rattus norvegicus [21]; 0.43 g in the data set on Rattus norvegicus [22]; 0.31 g in the data set on Rattus norvegicus [23]. In addition, the ED100 in the data set on Rattus norvegicus [17] amounted to 7.58 mg/kg. In data set [10], this compound came in with an AUC(0-inf) of 4120 ng·h/mL. The 50% effective dose (ED50) in the data set on Rattus norvegicus [19] came out at 27 mg/kg. The MRT in data set [12] was determined as 3.64 h. This compound had a bioavailability in [24] of 51%.

For the compound `COC(=O)[C@H](c1ccccc1Cl)N1CCc2sccc2C1` [CLOPIDOGREL], the ED100 with Rattus norvegicus [17] was found to be 2.36 mg/kg. The Activity in the data set with Rattus norvegicus [18] was 0.44 g; with Rattus norvegicus [21], 1.2 g; in the data set on Rattus norvegicus [22], 1.99 g; in the data set on Rattus norvegicus [23], 0.7 g. In addition, the ED50 with Rattus norvegicus [19] amounted to 7 mg/kg.

For orientation: Cmax means the maximum level reached in the sampled fluid or tissue. Usually IC50 stands for the midpoint of a concentration-inhibition curve. Usually Tmax stands for the time from dosing to the highest level. A word on the half-life: it is the time in which the quantity being followed falls by half. The AUC(0-inf) is total exposure, with the tail of the curve extrapolated. In general, MRT refers to a mean duration of stay, worked out from the concentration-time curve. The term ED50 denotes the dose that gives a 50% effect, or the effect in half of the subjects. Usually bioavailability stands for dose-corrected exposure relative to a reference, in per cent.
